Source: PubChem (The Scripps Research Institute Molecular Screening Center)
Fam108B inh = counter-screen for RBBP9 inhibitors: inhibitors of mouse Fam108B; AID 1947; 300,000 tested, 0.33% active; recombinant Fam108B, FP-Rh probe fluorescence polarization; inhibition, % at 9.51 µM;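 active = inhibition above the screen mean inhibition plus 3 SD, computed separately per campaign, cut at about 18% in these data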;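 also: inhibitors lower polarization as less probe binds the enzyme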
PAD4 FP inh = PAD4 (human) enzyme inhibition | Q9UM07 | recombinant PAD4, RCA probe fluorescence polarization | inhibition, % at 6.36 µM | 330,000 tested, 0.41% active;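 active = percent inhibition above a cutoff equal to the mean of all tested compounds plus 3 SD, cut at about 15% in these data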;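 also: 0% = PAD4 with RCA probe and DMSO and 100% = probe without PAD4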
RBBP9 inh = inhibitors of human serine hydrolase RBBP9. O75884. recombinant RBBP9, FP-Rh probe fluorescence polarization. inhibition, % at 7.94 µM. 220,000 tested, 0.2% active;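 active = inhibition above the campaign mean of all tested compounds plus 3 SD, cut at about 14% in these data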;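 also: plate controls were DMSO wells with RBBP9 for no effect and wells lacking RBBP9 protein for full effect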
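system = RBBP9 protein | input = RBBP9 at 2.5 µM in dispensed solution, before mixing | measured by = fluorescence polarization (mP), excitation 525 nm, emission 598 nm | incubation = enzyme-compound preincubation 30 min, then probe labeling 45 min, 25 °C | buffer or medium = Tris-NaCl-Pluronic buffer, pH 8.0 | compound = single dose 7.94 µM | also added = FP-Rh probe, 375 nM dispensing solution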
PME-1 inh = blocks human protein phosphatase methylesterase 1. 320,000 tested, 0.53% active. recombinant PME-1, FP-Rh probe fluorescence polarization. inhibition, % at 5.9 µM. AID 2130. Q9Y570;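 active = inhibition above the campaign mean of all compounds plus 3 SD, cut at about 26% in these data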;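 also: competitive labeling of PME-1 active site by serine hydrolase directed probe; 0% = PME-1 with DMSO and 100% = wells lacking PME-1 enzyme; inhibitors block probe labeling so polarization falls and inhibition rises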
Target sequence (Q9Y570 whole entry, looked up): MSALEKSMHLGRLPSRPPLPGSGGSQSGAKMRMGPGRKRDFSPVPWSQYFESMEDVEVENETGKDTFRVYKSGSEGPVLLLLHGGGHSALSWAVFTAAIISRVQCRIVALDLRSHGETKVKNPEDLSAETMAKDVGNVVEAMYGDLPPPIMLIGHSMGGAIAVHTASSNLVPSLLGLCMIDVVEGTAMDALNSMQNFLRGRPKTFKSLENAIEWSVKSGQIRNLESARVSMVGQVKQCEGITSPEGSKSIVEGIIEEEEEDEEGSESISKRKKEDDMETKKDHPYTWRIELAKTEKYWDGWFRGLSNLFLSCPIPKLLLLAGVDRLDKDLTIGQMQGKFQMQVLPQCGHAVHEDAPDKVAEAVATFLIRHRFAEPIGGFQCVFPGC
GSTO1 inh = blocks human GSTO1 in RBBP9 counter-screen; P78417; recombinant GSTO1, activity-based probe fluorescence polarization; inhibition, % at 5.96 µM; 300,000 tested, 1.1% active; AID 1974;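 active = inhibition above the campaign mean inhibition plus 3 SD, cut at about 35% in these data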;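 also: 0% = GSTO1-1 with DMSO and 100% = wells lacking GSTO1-1 enzyme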
Target sequence (P78417 whole entry, looked up): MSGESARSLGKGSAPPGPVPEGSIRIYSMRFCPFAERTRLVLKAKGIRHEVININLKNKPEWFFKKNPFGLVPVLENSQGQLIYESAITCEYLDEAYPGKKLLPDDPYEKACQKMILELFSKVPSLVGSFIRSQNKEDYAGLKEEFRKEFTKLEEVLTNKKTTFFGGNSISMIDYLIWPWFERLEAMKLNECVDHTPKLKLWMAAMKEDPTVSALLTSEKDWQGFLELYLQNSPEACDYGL
PRMT1 FP inh = blocks human protein arginine methyltransferase 1. Q99873. recombinant PRMT1, activity-based probe fluorescence polarization. inhibition, % at 2.79 µM. 370,000 tested, 1.3% active;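 active = inhibition above about 21% made by adding two undisclosed values, limit read from the data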
PRMT1 inh conf = confirmation of human PRMT1 inhibitors. shares compounds with PRMT1 FP inh. recombinant His-PRMT1, activity-based probe fluorescence polarization. inhibition, % at 2.79 µM. 3,300 tested, 42% active. AID 687036;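 active = mean inhibition across replicates above the hit cutoff derived for the earlier primary screen, cut at about 22% in these data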
* = called active by the depositor; . = no result given. Rows were chosen to be rich in hits. Some 2.3% of all compounds tested hit in one or more screens of this group.

SMILES | Fam108B inh | PAD4 FP inh | RBBP9 inh | PME-1 inh | GSTO1 inh | PRMT1 FP inh | PRMT1 inh conf
CC(C)(C)NC(=O)C(c1cccc2ccccc12)n1c(=O)c(-c2ccccc2)nc2ccccc21 (stereo not drawn) | . | . | . | . | . | 0 | .
COC(=O)N1C(=O)[C@](c2ccsc2)(C(C)C)N1C(=O)OC | -1 | -1 | . | 25 | -3 | -4 | .
CCn1cc(CN2CCC(n3nccc3NC(=O)CCCc3ccccc3)CC2)cn1 | 0 | 4 | . | -3 | -3 | -1 | .
O=c1ccsn1Cc1ccccc1 | -4 | 6 | -12 | 6 | -3 | 37* | 44*
O=C(NN=C1CCCC1)c1[nH]c2ccc(Cl)cc2c1-c1ccccc1 | -5 | 0 | 8 | -14 | 1 | -1 | .
CC1(OC(=O)C2CCCC2)C(=O)C=C2C=C(c3ccsc3)N(c3ccccc3)C=C2C1=O (stereo not drawn) | 0 | -8 | . | 5 | 23 | 7 | .
Cc1cccc(C)c1Nc1n[nH]c(=S)s1 | . | . | . | . | . | 32* | 8
O=C(CCCOc1ccc(Cl)cc1Cl)N/N=C/c1ccc(Cl)cc1 | -3 | -3 | -4 | -1 | 1 | 0 | .
O=c1cc(-c2ccccc2)c2cc3c(cc2[nH]1)OCCO3 | 0 | 1 | -2 | 7 | 4 | -4 | .
O=C(CCc1nnc(-c2ccccc2)o1)NCc1cc(F)ccc1F | 0 | -10 | -4 | -9 | 14 | 5 | .
Cc1ccc(-c2ccccc2)n1-c1ccc(C(=O)O)cc1 | 6 | 0 | 7 | -7 | 8 | 73* | -1
O=C(CN1CCC(C(=O)c2ccc(F)cc2)CC1)NCc1ccccc1F | 9 | -2 | . | 6 | 6 | 0 | .
Cc1nc(S/C(=C\c2ccc(-c3ccc(C(=O)O)c(Cl)c3)o2)C(=O)O)n[nH]1 | . | . | -10 | . | . | 33* | 39*
CC[N+]1(C)CCC(O)(/C=C/c2ccccc2)C(C(=O)/C=C/c2ccccc2)C1 (stereo not drawn) | . | . | . | . | . | 68* | 49*
CCCc1c(C(=O)N2CCN(c3ccccc3OC)CC2)cnn1-c1ccccc1 | 1 | 1 | -9 | -8 | 19 | 1 | .
CCOC(=O)C1=C(C)Nc2ccccc2N/C1=N\S(=O)(=O)c1ccc(Cl)cc1 | . | -1 | . | 2 | . | -3 | .
COC(=O)C1=C(C)NC(C)=C(C(=O)OCC(C)C)C1c1ccccc1[N+](=O)[O-] (stereo not drawn) | 2 | -1 | . | -4 | 9 | 25* | 18
O=C(Cn1sc2ccccc2c1=O)Nc1ccc(Cl)cc1 | . | . | . | . | . | 90* | 90*
CCC(=O)Nc1nc(-c2ccc3c(c2)OCCO3)cs1 | 2 | 1 | -4 | -3 | 8 | -4 | .
NC(=S)N=Nc1c(O)[nH]c2ccccc12 | 2 | -3 | 2 | -1 | 2 | 1 | .
Cc1[nH]c2ccccc2c1/C=N/NC(N)=S | -1 | 2 | -3 | -3 | -6 | 7 | .
Cc1ccc(CNC(=O)CSc2c3c(nc4ccc(Cl)cc24)CCCC3)o1 | -3 | 5 | 1 | 3 | -25 | 50* | 5
c1cn2cc(-c3ccc4c(c3)OCO4)nc2s1 | 3 | 0 | -2 | 4 | -3 | 35* | 46*
COc1ccc(S(=O)(=O)Nc2cccc3c2O[C@@H](CN(C)Cc2ccc(C(=O)O)cc2)[C@@H](C)CN([C@H](C)CO)C3=O)cc1 | . | -2 | . | . | . | -3 | .
CN(C)S(=O)(=O)Oc1ccsc1C(=O)Nc1ccc(Cl)c(Cl)c1 | -6 | -6 | -8 | -6 | -13 | -4 | .
SMILES | Fam108B inh | PAD4 FP inh | RBBP9 inh | PME-1 inh | GSTO1 inh | PRMT1 FP inh | PRMT1 inh conf
Cc1nn(-c2ccccc2)c(N2CCCC2)c1/C=N/n1cnc2scc(-c3ccccc3)c2c1=O | 2 | 1 | 8 | -1 | 0 | 1 | .
Oc1c(CN2CCOCC2)cc(CN2CCOCC2)c(O)c1O | . | . | . | . | . | 35* | 83*
Cc1ccc2ccc(C#N)cc2c1O | . | . | . | . | . | 5 | .
COc1ccc2sc(C)[n+](C)c2c1 | 1 | 9 | -14 | -1 | 8 | 60* | 30*
c1ccc(N=Nc2ccc3cccccc2-3)cc1 | 5 | -2 | . | 6 | -3 | -1 | .
O=C(NC1CCCCC1)C(c1ccccc1)n1c(=O)c(-c2ccco2)nc2ccccc21 (stereo not drawn) | . | . | . | . | . | 28* | 23*
O=C(Cn1sc2ccccc2c1=O)Nc1ccc(Br)cc1 | . | . | . | . | . | 93* | 81*
Cc1nc2ccc(S(=O)(=O)NCC(=O)NCc3ccc4c(c3)OCO4)cc2s1 | 7 | 0 | 0 | 1 | 1 | 49* | 1
S=c1nc(C23CC4CC(CC(C4)C2)C3)[nH][nH]1 | 0 | 14 | -7 | 1 | 4 | 34* | 9
O=[N+]([O-])c1cccc(N=Cc2sc3ccccc3c2O)c1 | 2 | 2 | -9 | -6 | 6 | 40* | 25*
COc1ccc(C(=O)NCC(=O)NCC(c2ccco2)N(C)C)cc1OC (stereo not drawn) | 5 | -5 | -2 | -9 | 13 | 0 | .
Cc1ccc(CC(=O)Nc2cc(C)on2)cc1 | -4 | -5 | . | -2 | 2 | . | .
COc1ccc(C/C(N)=N/OC(=O)c2cccc([N+](=O)[O-])c2)cc1 | 4 | -1 | -7 | -5 | 4 | 45* | 4
CC(=Nc1cccc(C)c1)c1sc2ccccc2c1O | 11 | 5 | -6 | -1 | 5 | 26* | 19
Cc1nc(N)c(Cc2ccc(Cl)cc2Cl)c(N)n1 | 0 | -5 | 0 | 1 | 3 | -4 | .
O=C(Nc1ccc(Cl)cn1)c1ccc(COCC(F)(F)C(F)F)o1 | -1 | 0 | -4 | 1 | -2 | 3 | .
O=C(O)c1ccccc1NS(=O)(=O)c1ccc(N/N=C/c2ccc(O)c(O)c2)c([N+](=O)[O-])c1 | . | . | . | . | . | 33* | 40*
C/C(=N\N1C(=O)CSC1=S)c1ccc(Br)cc1 | -7 | -19 | -8 | -5 | -6 | 31* | 32*
Cc1ccc(CNC(=O)C2CCCN(c3nc(C)cc(C)n3)C2)cc1 (stereo not drawn) | 2 | -2 | -11 | 0 | 15 | 4 | .
CC(Oc1ccc(Cl)cc1Cl)C(=O)Nc1ccc(O)cc1 (stereo not drawn) | 1 | -2 | -3 | 2 | 3 | -4 | .
CCOC(=O)CC(=O)CSc1nc(-c2cccnc2)ccc1C#N | -1 | -6 | 10 | -7 | 19 | 56* | 6
CC(C)Oc1cccc(-c2n[nH]c(=S)n2N=Cc2cccc([N+](=O)[O-])c2)c1 | . | . | . | . | . | 34* | 25*
